# From PubChem BioAssay
# MrgX1 antagonist: human MrgX1 receptor antagonism, primary screen; B-score at 10 µM; Q96LB2; 310,000 compounds, 1.3% hits; AID 588676; MRGX1-HEK293 calcium flux, Fluo-4, BAM8-22 antagonism; hits give low values;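 active means calcium-response B-score plate-corrected more than 3 library SD below zero, starting fluorescence within 5 deviations, no agonist response on first addition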;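 further: peak minus trough fluorescence over baseline after final BAM8-22 challenge near maximal dose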
# Target sequence (Q96LB2 whole entry, looked up): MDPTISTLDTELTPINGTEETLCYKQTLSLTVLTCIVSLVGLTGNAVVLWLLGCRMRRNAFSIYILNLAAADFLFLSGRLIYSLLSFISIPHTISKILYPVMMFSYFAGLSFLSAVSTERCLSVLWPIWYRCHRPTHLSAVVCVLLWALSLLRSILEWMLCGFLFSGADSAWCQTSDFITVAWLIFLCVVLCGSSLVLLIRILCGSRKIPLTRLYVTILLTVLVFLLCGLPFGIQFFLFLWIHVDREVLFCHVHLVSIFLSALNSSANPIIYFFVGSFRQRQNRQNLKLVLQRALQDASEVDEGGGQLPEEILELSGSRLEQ
# MrgX1 ag: human MrgX1 receptor agonism, primary screen; Q96LB2; MrgX1-HEK293 cells, Fluo-4 calcium fluorescence, agonist mode; hits give high values; B-score at 10 µM; 310,000 compounds, 0.44% hits;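 active means calcium response B-score plate-corrected fluorescence ratio at least 3 library SD, with starting fluorescence B-score inside 5 SD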
#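 times = overnight plating, then 30 min 37 °C plus 30 min room-temperature dye loading | assay system = stable human MrgX1 HEK293 cell line | input = fifteen thousand cells per well | signal = kinetic calcium dye fluorescence, Fluo-4 NW | dosing = compound delivered in addition one of three | read-out = B-scored fluorescence response ratio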
# RGS4 pot: potentiators or activators of RGS4 | HEK293 M3R/inducible RGS4, carbachol calcium flux Fluo4; hits give low values | B-score at 10 µM | 310,000 compounds, 0.92% hits | AID 463111;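 active means B-score of the integrated calcium signal more than 4 SD below the library mean, with starting fluorescence not abnormally high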;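 further: negative B-score means reduced calcium response which marks RGS4 activation or potentiation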
#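 Detection: kinetic calcium fluorescence imaging with Fluo4-AM dye, 2 µM / Material: HEK293 cells with stable M3R and inducible RGS4 / Schedule: recording 10 s baseline at 1 Hz, 100 s post-agonist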
# MrgX1 PAM: human MrgX1 positive allosteric modulation, primary screen. MrgX1-HEK293, Fluo-4 calcium flux, FDSS; hits give high values. B-score at 10 µM. 310,000 compounds, 0.63% hits. AID 588675;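 active means plate-corrected calcium response at least 3 library SD above typical, normal starting fluorescence, not activating the receptor alone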;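 further: compound read alongside a low EC10 to EC30 dose of BAM8-22 agonist; peak minus trough fluorescence over baseline measured at the second addition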
# RGS4 block: inhibitors of human RGS4 | HEK293 M3R/RGS4 inducible, Fluo-4 calcium flux; hits give high values; triggered by carbachol at its EC20 | B-score at 10 µM | 310,000 compounds, 0.45% hits | P49798 | AID 463165;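 active means B-score, a plate-corrected calcium signal, over three deviations above library mean, with baseline fluorescence within five deviations of library mean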;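 further: RGS4 expression induced by doxycycline in cells with stable M3 receptor; B-score is computed from the integrated fluorescence ratio over baseline after carbachol; higher B-score means a larger calcium signal and so more RGS4 inhibition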
# Target sequence (P49798 whole entry, looked up): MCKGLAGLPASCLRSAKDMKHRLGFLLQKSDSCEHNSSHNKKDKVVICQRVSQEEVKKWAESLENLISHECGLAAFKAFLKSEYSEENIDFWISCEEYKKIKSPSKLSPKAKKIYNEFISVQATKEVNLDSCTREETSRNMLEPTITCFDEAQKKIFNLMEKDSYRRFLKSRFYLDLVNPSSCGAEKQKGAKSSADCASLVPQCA
# MrgX1 allo conf: confirmation of human MrgX1 receptor positive allosteric modulators; shares compounds with MrgX1 PAM; AID 602413; MrgX1-HEK293, Fluo-4 calcium fluorescence, FDSS; activation (ratio percentage), % at 10 µM; 1,200 compounds, 13% hits;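 active means ratio at least 3 SD above the weak peptide control, stable starting fluorescence, no direct agonism earlier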;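 further: compound followed by low BAM8-22 agonist challenge near EC20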
# HEK293 Ca flux: MrgX1 antagonist counter-screen hit in parental HEK293 cells. shares compounds with MrgX1 antagonist. Fluo-4 calcium fluorescence, FDSS. fluorescence ratio F(max-min)/F0 at 10 µM. 4,000 compounds, 2% hits. AID 624111;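 active means duplicate-averaged calcium fluorescence ratio at least three times the standard deviation of buffer wells, a nonspecific response in parental cells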
# HEK293 Ca counter: MrgX1 allosteric activator counter-screen hit in parental HEK293 cells; parental HEK293 calcium flux, Fluo-4 fluorescence ratio; hits give high values; shares compounds with MrgX1 antagonist; 4,000 compounds, 0.4% hits; fluorescence ratio F(max-min)/F0 at 10 µM;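 active means calcium fluorescence ratio, averaged over duplicates, at least 3 SD of the buffer-well ratio, meaning a nonspecific response in receptor-free cells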;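 further: untransfected parental HEK293 lacking MrgX1 used as counterscreen for MrgX1 allosteric activators; fluorescence change taken during the second addition on a kinetic imager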
# HEK293 Ca cntr2: MrgX1 activator counter-screen hit in parental HEK293 cells; shares compounds with MrgX1 antagonist; Fluo-4 calcium fluorescence (FDSS); hits give high values; fluorescence ratio F(max-min)/F0 at 10 µM; 4,000 compounds, 8.7% hits;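 active means calcium fluorescence ratio at least three times the spread of buffer wells, meaning a non-specific response in parental cells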
# Numbers without * were called inactive; i = inactive; nt = no result shown. Compounds with a hit are over-represented: about 3.5% of the library has one in this group of screens.
SMILES,MrgX1 antagonist,MrgX1 ag,RGS4 pot,MrgX1 PAM,RGS4 block,MrgX1 allo conf,HEK293 Ca flux,HEK293 Ca counter,HEK293 Ca cntr2
CC12COC3(C(=O)Nc4ccc5ccccc5c4)CC1CCC32C (stereo not drawn),i,i,i,17*,i,i,i,i,i
Cc1ccc(-c2cc(C)nc3ncnn23)cc1,i,i,i,8.9*,i,i,i,i,i
Nn1c(SCC(=O)NCC2CCCO2)nnc1-c1ccc(OC(F)F)cc1 (stereo not drawn),i,i,i,i,i,nt,nt,nt,nt
O=C(Nc1cccc(F)c1)OC(CN1CCCCC1)C(F)(F)F (stereo not drawn),i,i,i,7.2*,i,i,i,i,i
CC12CCC(C(=O)Nc3nc4ccccc4s3)(OC1=O)C2(C)C (stereo not drawn),i,i,i,29*,i,2.1%*,i,i,i
CCc1n[nH]c(=S)n1/N=C/C(C)=C\c1ccccc1,i,i,i,6.6*,i,i,i,i,i
COC(=O)c1[nH]c2ccc(C)cc2c1NC(=O)CN1CCC(C)CC1,i,i,i,7.8*,i,i,i,i,i
COc1ccc(-c2[nH]ncc2/C=N/NC(=O)c2ccncc2)c(OC)c1,i,i,i,i,i,nt,nt,nt,nt
O=C(OCCN1CCCCC1)c1ccccc1Br,i,i,i,i,i,nt,nt,nt,nt
O=C(Nc1ccccc1)c1ccc(-c2ccc(Br)cc2)o1,i,i,i,i,i,nt,nt,nt,nt
Cc1cccn2c(=O)c3cc(C(=O)NC4CCS(=O)(=O)C4)n(Cc4ccccc4)c3nc12 (stereo not drawn),i,i,i,i,i,nt,nt,nt,nt
COc1ccc(S(=O)(=O)N(CC(=O)NCC2CCCO2)C2CCCCC2)cc1OC (stereo not drawn),i,i,i,i,i,nt,nt,nt,nt
O=C(Nc1ccc(F)cc1Cl)C1=COCCO1,i,i,i,i,i,nt,nt,nt,nt
OCC1(CCc2ccccc2)CCCN(CCCc2ccccc2)C1 (stereo not drawn),i,i,i,i,i,nt,nt,nt,nt
Cc1ccccc1-n1ncc2c1CC(C)(C)CC2NC(=O)CCC(F)(F)F (stereo not drawn),i,i,i,9.8*,i,i,i,i,i
COc1ccc(N(CC(=O)Nc2cccnc2)S(=O)(=O)c2ccccc2)cc1Cl,i,i,i,16*,i,i,i,i,i
O=C(CCc1ccccc1)NC(=S)Nc1cccc(Br)c1,i,i,i,9*,i,i,i,i,i
Cc1cccc(C)c1OCC(=O)Nc1ncn[nH]1,i,i,i,i,i,nt,nt,nt,nt
Cc1ccccc1NC(=S)N1CCN(c2ccccc2Cl)CC1,i,i,i,i,i,nt,nt,nt,nt
O=c1[nH]c(Nc2ccccc2Cl)cc2ccccc12,i,i,i,8*,i,i,i,i,i
O=C1CC(c2ccc3c(c2)OCO3)Sc2nc3ccccc3n21 (stereo not drawn),i,i,i,7.5*,i,i,i,i,i
COc1ccc(NC(=O)c2cccc(C(=O)Nc3ccc(OC)cc3)n2)cc1,i,i,i,8.8*,i,i,i,i,i
CC1(C)Cc2cccc(Oc3cc(NN4CCCCC4)c([N+](=O)[O-])cc3[N+](=O)[O-])c2O1,i,i,i,i,i,nt,nt,nt,nt
CC1(C)CC(=O)c2sc(NS(=O)(=O)c3ccc(F)cc3)nc2C1,i,i,i,31*,i,6.6%*,i,i,i
CCCCN1C(=O)C(O)(c2ccccc2)c2cc(Br)ccc21 (stereo not drawn),i,i,i,i,i,nt,nt,nt,nt
SMILES,MrgX1 antagonist,MrgX1 ag,RGS4 pot,MrgX1 PAM,RGS4 block,MrgX1 allo conf,HEK293 Ca flux,HEK293 Ca counter,HEK293 Ca cntr2
COCC(C)n1c(SCC(=O)N2CCc3ccccc3C2)nc2ccccc2c1=O (stereo not drawn),i,i,i,i,i,nt,nt,nt,nt
COc1ccccc1-n1c(=O)c2c3c(sc2n2c(SC)nnc12)CCC3,i,i,i,15*,i,i,i,i,i
Cc1ccc(Sc2ncccc2C(=O)N(C)Cc2cccs2)c(C)c1,i,i,i,25*,i,i,i,i,i
CCOC(=O)C1(Cc2cccc(Cl)c2)CCCN(C(=O)c2c(CC)noc2C)C1 (stereo not drawn),i,i,i,i,i,nt,nt,nt,nt
COc1ccc([N+](=O)[O-])cc1N(CC(=O)NC1CCCCC1)S(C)(=O)=O,i,i,i,i,i,nt,nt,nt,nt
COc1ccc(C)cc1S(=O)(=O)NC(C)c1cnn(-c2ccccn2)c1C (stereo not drawn),i,i,i,i,i,nt,nt,nt,nt
O=C1COc2ccc(S(=O)(=O)NCc3ccc(Cl)cc3)cc2N1,i,i,i,6.5*,i,i,i,i,i
NC(=O)c1c(NC(=O)c2cccs2)sc2c1CCCCCC2,i,i,i,8.5*,i,i,i,i,i
CNC(=O)COc1ccc(S(=O)(=O)Nc2ccc(C)cc2)cc1,i,i,i,i,i,nt,nt,nt,nt
C[C@H]1CN=C2N(CCNC(=O)CCC3CCCCC3)[C@H](Cc3ccc(O)cc3)CN21,i,i,i,i,i,nt,nt,nt,nt
CC12CCC(=O)N1C(C(=O)Nc1ccc(Cl)c(S(=O)(=O)N3CCCCC3)c1)CS2 (stereo not drawn),i,i,i,i,i,nt,nt,nt,nt
NC(=O)COC(=O)c1cccc(S(=O)(=O)N2CCCCC2)c1,i,i,i,11*,i,i,i,i,i
NCc1ccccc1,i,i,nt,13*,nt,i,i,i,i
CSCCC1NC(=S)N(Cc2ccccc2)C1=O (stereo not drawn),i,i,i,i,i,nt,nt,nt,nt
O=C(Cc1cccs1)Nc1ccc(-c2nnc(-c3ccccc3)o2)cc1,i,i,i,i,i,nt,nt,nt,nt
COc1ccc(C2=CC(c3c(C)nn(-c4ccccc4)c3Cl)n3nnnc3N2)cc1OC (stereo not drawn),i,i,nt,7*,nt,i,i,i,i
Cc1ccc(C(=O)N/N=C/c2ccc(OC(=O)c3ccccc3Cl)cc2)cn1,i,i,i,i,i,nt,nt,nt,nt
O=C(NC(=S)Nc1ccccc1)c1ccc(-c2ccccc2)cc1,i,i,i,i,i,nt,nt,nt,nt
